Source: ChEMBL document CHEMBL4619773, “Chemoreactive-Inspired Discovery of Influenza A Virus Dual Inhibitor to Block Hemagglutinin-Mediated Adsorption and Membrane Fusion” (J Med Chem, 2020)
The source made the active and inactive calls. The rule behind the calls is not given here.

Tests used:
Influenza A virus [1] = experiment: Antiviral activity against Influenza A virus (A/Puerto Rico/8/1934(H1N1)) infected in MDCK cells assessed as inhibition of virus-induced cytopathic effect incubated for 48 hrs by crystal violet staining based assay; assay type: functional, organism-based
Method in brief: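 MDCK cells were infected at MOI 0.1, the inoculum was removed, and compounds were added in triplicate. After 48 h the cells were fixed in 4% formaldehyde (20 min, RT) and stained with 0.1% crystal violet (30 min). Dye was solubilized in methanol and read at 570 nm.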

Influenza A virus [2] = experiment: Antiviral activity against Influenza A virus (A/Puerto Rico/8/1934(H1N1)) infected in Kunming mouse assessed as mouse survival at 10 mg/kg/day, po starting 4 hrs after viral challenge and continued for 7 days by plaque assay; assay type: functional
Method in brief: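 Groups of 10 female Kunming mice were infected intranasally with PR8 (1000 PFU/mouse) on day 0 and dosed once daily for seven days. Weight and clinical signs were recorded daily. Mice losing more than 25% of pre-infection weight were scored dead and euthanized; survivors were killed on day 14.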

Influenza A virus [3] = experiment: Antiviral activity against Influenza A virus (A/Puerto Rico/8/1934(H1N1)) infected in Kunming mouse assessed as decrease in lung IL6 level at 10 mg/kg/day, po starting 4 hrs after viral challenge and continued for 4 days by ELISA; assay type: functional, organism-based
Method in brief: (§1)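 Four-week-old female Kunming mice received PR8 intranasally (500 PFU/mouse in 40 µL PBS) and were then dosed once daily orally or intranasally. Lungs were collected on day 4, and TNF-α and IL-6 in lung tissue were measured by ELISA.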

Influenza A virus [4] = experiment: Antiviral activity against Influenza A virus (A/Puerto Rico/8/1934(H1N1)) infected in Kunming mouse assessed as decrease in lung TNFalpha level at 10 mg/kg/day, po starting 4 hrs after viral challenge and continued for 4 days by ELISA; assay type: functional, organism-based; method in brief: as §1
[5] = Cytotoxicity in dog MDCK cells assessed as reduction in cell viability incubated for 48 hrs by crystal violet staining based assay; set-up: species or system Canis lupus familiaris
[6] = Selectivity index, ratio of CC50 for cytotoxicity in dog MDCK cells assessed as reduction in cell viability incubated for 48 hrs by crystal violet staining based assay to […] in dog MDCK cells assessed as reduction in cell viability incubated for 48 hrs by crystal violet staining based assay
[7] = molecular target: Hemagglutinin (Influenza A virus (A/Puerto Rico/8/1934(H1N1)), UniProt P03452); experiment: Binding affinity to Influenza A virus (A/Puerto Rico/8/1934(H1N1)) Hemagglutinin at 1.5625 to 50 uM by SPR assay
Sequence of Hemagglutinin (Influenza A virus (A/Puerto Rico/8/1934(H1N1)), UniProt P03452) (P03452 whole entry): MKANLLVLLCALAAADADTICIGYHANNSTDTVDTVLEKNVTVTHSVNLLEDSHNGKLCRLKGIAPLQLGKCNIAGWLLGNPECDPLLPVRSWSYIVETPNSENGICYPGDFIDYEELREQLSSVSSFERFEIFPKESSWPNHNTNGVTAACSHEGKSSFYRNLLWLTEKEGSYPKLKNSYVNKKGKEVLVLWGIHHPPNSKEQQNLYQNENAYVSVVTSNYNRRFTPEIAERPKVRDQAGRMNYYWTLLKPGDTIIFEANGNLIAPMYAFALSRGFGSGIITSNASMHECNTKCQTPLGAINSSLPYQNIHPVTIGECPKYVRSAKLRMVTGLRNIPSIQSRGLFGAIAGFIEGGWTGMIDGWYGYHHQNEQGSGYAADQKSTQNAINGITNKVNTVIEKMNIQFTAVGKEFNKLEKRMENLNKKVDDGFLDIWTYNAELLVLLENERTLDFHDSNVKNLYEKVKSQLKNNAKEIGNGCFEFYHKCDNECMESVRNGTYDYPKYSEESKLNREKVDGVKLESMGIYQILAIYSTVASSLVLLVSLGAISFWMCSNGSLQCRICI
Method in brief: (§2)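 HA protein was immobilized on CM5 chips. Compound (50, […], 12.5, 6.25, 3.125, 1.5625 µM) was injected for 2 min, followed by a 10-min PBST wash and regeneration with 2 mM NaOH for 30 s. Runs were at 25 °C with 2 µl/s flow, using a blank HA-free reference channel. KD was obtained from kinetic fitting.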

[8] = test system: Influenza A virus (A/Aichi/2/1968(H3N2)); experiment: Binding affinity to Influenza A virus (A/Aichi/2/1968(H3N2)) Hemagglutinin at 1.5625 to 50 uM by SPR assay; method in brief: as §2

## CC(=O)c1cc(C)c(O)c(Cc2cn(Cc3c(O)c(C)cc(C(C)=O)c3O)c3cccc(Br)c23)c1O
Influenza A virus [1]
  IC50: > 100 µM

## CCOC(=O)C1=C[C@@H](OC(CC)CC)[C@H](NC(C)=O)[C@@H](N)C1 [OSELTAMIVIR]
Influenza A virus [2]
  survival at 10 mg/kg/day: 100%
Influenza A virus [3]
  Activity: Active
Influenza A virus [4]
  Activity: Active

## CC(=O)c1cc(C)c(O)c(Cc2[nH]c3ccc(C)cc3c2Cc2c(O)c(C)cc(C(C)=O)c2O)c1O
[5]
  CC50 at 48 h: 681 µM
Influenza A virus [1]
  IC50: 39.8 µM
[6]
  Ratio CC50/IC50: 17.1

## CC(=O)c1cc(C)c(O)c(CNc2cc(C(F)(F)F)cc(C(F)(F)F)c2)c1O
Influenza A virus [1]
  IC50: > 100 µM

## NC(=O)c1ncn([C@@H]2O[C@H](CO)[C@@H](O)[C@H]2O)n1 [RIBAVIRIN]
Influenza A virus [1]
  IC50: 98.3 µM
[6]
  Ratio CC50/IC50: 20.8

## CC(=O)c1cc(C)c(O)c(Cc2[nH]c3cccc(Br)c3c2Cc2c(O)c(C)cc(C(C)=O)c2O)c1O
Influenza A virus [1]
  IC50: > 100 µM

## CC(=O)c1cc(C)c(O)c(Cc2c(Cc3c(O)c(C)cc(C(C)=O)c3O)n(Cc3c(O)c(C)cc(C(C)=O)c3O)c3cccc(Br)c23)c1O
Influenza A virus [1]
  IC50: > 100 µM

## CC(=O)NC1[C@H]([C@H](O)[C@H](O)CO)O[C@@](O[C@H]2[C@@H](O)[C@@H](CO)O[C@@H](O[C@@H]([C@H](O)[C@@H](O)C=O)[C@H](O)CO)[C@@H]2O)(C(=O)O)C[C@@H]1O (stereo not given in full)
[7]; read-out: Kd
  Kd: 4.5 µM
[8]
  Activity: Active

## CC(=O)c1cc(C)c(O)c(Cc2c[nH]c3ccccc23)c1O
[7]
  Kd: Not Active

## CC(=O)c1cc(C)c(O)c(Cc2c(Cc3c(O)c(C)cc(C(C)=O)c3O)n(Cc3c(O)c(C)cc(C(C)=O)c3O)c3ccccc23)c1O
Influenza A virus [1]
  IC50: > 100 µM

## CCOC(=O)c1c(CSc2ccccc2)n(C)c2cc(Br)c(O)c(CN(C)C)c12 [UMIFENOVIR]
Influenza A virus [1]
  IC50: 32.5 µM
[6]
  Ratio CC50/IC50: 10.4
[7]; read-out: Kd
  Kd: 11.1 µM
[8]
  Activity: Active
